Assay results published in ChEMBL document CHEMBL1122064, “Synthesis and biological evaluation of 17-[131I]iodo-9-telluraheptadecanoic acid, a potential imaging agent” (J Med Chem, 1982).

How the values were obtained:
Rattus norvegicus [1] = assay: Distribution of radioactivity in brain of Fischer 344 female rat after 30 min of intravenous administration; format: ADME, organism-based; conditions: in vivo, 0.5 h
Outline: (§1)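 Female Fischer 344 rats (10-12 weeks, 170-200 g) with food and water ad libitum. The 131I-labelled fatty acid was taken up in ethanol, added dropwise to stirred 6% BSA at 40 °C (final ethanol 10%), filtered, and injected into a lateral tail vein under ether. Rats were CO2-anaesthetised and killed; organs were excised, rinsed, blotted, weighed and Ge(Li)-counted. Results are mean (range) % injected dose/g.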

Rattus norvegicus [2] = assay: Distribution of radioactivity in Thyroid of Fischer 344 female rat after 6 hr of intravenous administration; format: ADME, organism-based; conditions: in vivo; outline: as §1
Rattus norvegicus [3] = assay: Distribution of radioactivity in lungs of Fischer 344 female rat after 2 min of intravenous administration; format: ADME, organism-based, Lung; conditions: in vivo
Outline: (§2)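 Female Fischer 344 rats, 10-12 weeks old, 170-200 g, fed ad libitum. The 131I-labelled fatty acid was dissolved in absolute ethanol, added dropwise to stirred 6% bovine serum albumin at 40 °C (final ethanol 10%), filtered, and injected into a lateral tail vein under ether anaesthesia. Organs were excised, rinsed, blotted and weighed, then counted by Ge(Li) analyzer as percent injected dose/g.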

Rattus norvegicus [4] = assay: Distribution of radioactivity in kidneys of Fischer 344 female rat after 2 min of intravenous administration; format: ADME, organism-based, Kidney; conditions: in vivo; outline: as §1
Rattus norvegicus [5] = assay: Distribution of radioactivity in blood of Fischer 344 female rat after 6 hr of intravenous administration; format: ADME, organism-based; conditions: in vivo; outline: as §1
Rattus norvegicus [6] = assay: Distribution of radioactivity in kidneys of Fischer 344 female rat after 30 min of intravenous administration; format: ADME, organism-based, Kidney; conditions: in vivo, 0.5 h
Rattus norvegicus [7] = assay: Distribution of radioactivity in lungs of Fischer 344 female rat after 24 hr of intravenous administration; format: ADME, organism-based, Lung; conditions: in vivo; outline: as §2
Rattus norvegicus [8] = assay: Distribution of radioactivity in kidneys of Fischer 344 female rat after 6 hr of intravenous administration; format: ADME, organism-based, Kidney; conditions: in vivo; outline: as §1
Rattus norvegicus [9] = assay: Distribution of radioactivity in Thyroid of Fischer 344 female rat after 2 min of intravenous administration; format: ADME, organism-based; conditions: in vivo; outline: as §1
Rattus norvegicus [10] = assay: Distribution of radioactivity in kidneys of Fischer 344 female rat after 60 min of intravenous administration; format: ADME, organism-based, Kidney; conditions: in vivo, 1 h
Rattus norvegicus [11] = assay: Distribution of radioactivity in lungs of Fischer 344 female rat after 7 days of intravenous administration; format: ADME, organism-based, Lung; conditions: in vivo, 168 h; outline: as §2
Rattus norvegicus [12] = assay: Distribution of radioactivity in brain of Fischer 344 female rat after 24 hr of intravenous administration; format: ADME, organism-based; conditions: in vivo; outline: as §1
Rattus norvegicus [13] = assay: Distribution of radioactivity in Thyroid of Fischer 344 female rat after 2 hr of intravenous administration; format: ADME, organism-based; conditions: in vivo; outline: as §1
Rattus norvegicus [14] = assay: Distribution of radioactivity in blood of Fischer 344 female rat after 60 min of intravenous administration; format: ADME, organism-based; conditions: in vivo, 1 h
Rattus norvegicus [15] = assay: Distribution of radioactivity in blood of Fischer 344 female rat after 24 hr of intravenous administration; format: ADME, organism-based; conditions: in vivo; outline: as §1
Rattus norvegicus [16] = assay: Distribution of radioactivity in blood of Fischer 344 female rat after 2 min of intravenous administration; format: ADME, organism-based; conditions: in vivo; outline: as §1
Rattus norvegicus [17] = assay: Distribution of radioactivity in liver of Fischer 344 female rat after 4 of days intravenous administration; format: ADME, organism-based; conditions: in vivo; outline: as §2
Rattus norvegicus [18] = assay: Distribution of radioactivity in heart of Fischer 344 female rat after 2 min of intravenous administration; format: ADME, organism-based; conditions: in vivo; outline: as §1
Rattus norvegicus [19] = assay: Distribution of radioactivity in liver of Fischer 344 female rat after 2 hr of intravenous administration; format: ADME, organism-based; conditions: in vivo; outline: as §1
Rattus norvegicus [20] = assay: Distribution of radioactivity in brain of Fischer 344 female rat after 6 hr of intravenous administration; format: ADME, organism-based; conditions: in vivo; outline: as §1
Rattus norvegicus [21] = assay: Distribution of radioactivity in liver of Fischer 344 female rat after 30 min of intravenous administration; format: ADME, organism-based; conditions: in vivo, 0.5 h
Outline: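 Female Fischer 344 rats, 10-12 weeks, 170-200 g, fed ad libitum. The labelled fatty acid was given in 6% bovine serum albumin via a lateral tail vein under ether anaesthesia. Rats were killed by CO2 anaesthesia and cervical fracture; organs were excised, rinsed, blotted, weighed and counted by Ge(Li) analyzer. Results are mean percent injected dose/g with range.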

Rattus norvegicus [22] = assay: Distribution of radioactivity in brain of Fischer 344 female rat after 7 days of intravenous administration; format: ADME, organism-based; conditions: in vivo, 168 h; outline: as §1
Rattus norvegicus [23] = assay: Distribution of radioactivity in blood of Fischer 344 female rat after 2 hr of intravenous administration; format: ADME, organism-based; conditions: in vivo; outline: as §1
Rattus norvegicus [24] = assay: Distribution of radioactivity in Thyroid of Fischer 344 female rat after 30 min of intravenous administration; format: ADME, organism-based; conditions: in vivo, 0.5 h; outline: as §1
Rattus norvegicus [25] = assay: Distribution of radioactivity in blood of Fischer 344 female rat after 4 days of intravenous administration; format: ADME, organism-based; conditions: in vivo, 96 h; outline: as §1
Rattus norvegicus [26] = assay: Distribution of radioactivity in liver of Fischer 344 female rat after 7 of days intravenous administration; format: ADME, organism-based; conditions: in vivo; outline: as §2
Rattus norvegicus [27] = assay: Distribution of radioactivity in liver of Fischer 344 female rat after 2 min of intravenous administration; format: ADME, organism-based; conditions: in vivo; outline: as §2
Rattus norvegicus [28] = assay: Distribution of radioactivity in lungs of Fischer 344 female rat after 4 days of intravenous administration; format: ADME, organism-based, Lung; conditions: in vivo, 96 h; outline: as §2
Rattus norvegicus [29] = assay: Distribution of radioactivity in kidneys of Fischer 344 female rat after 24 hr of intravenous administration; format: ADME, organism-based, Kidney; conditions: in vivo; outline: as §1
Rattus norvegicus [30] = assay: Distribution of radioactivity in Thyroid of Fischer 344 female rat after 10 min of intravenous administration; format: ADME, organism-based; conditions: in vivo; outline: as §1
Rattus norvegicus [31] = assay: Distribution of radioactivity in brain of Fischer 344 female rat after 10 min of intravenous administration; format: ADME, organism-based; conditions: in vivo; outline: as §1

## O=C(O)CCCCCCCC[Te]CCCCCCCC[131I]
Rattus norvegicus [1]
  Distribution of radioactivity: 0.06 dose g-1
Rattus norvegicus [2]
  Distribution of radioactivity: 184 dose g-1
Rattus norvegicus [3]
  Distribution of radioactivity: 1.4 dose g-1
Rattus norvegicus [4]
  Distribution of radioactivity: 1.36 dose g-1
Rattus norvegicus [5]
  Distribution of radioactivity: 0.44 dose g-1
Rattus norvegicus [6]
  Distribution of radioactivity: 0.8 dose g-1
Rattus norvegicus [7]
  Distribution of radioactivity: 0.18 dose g-1
Rattus norvegicus [8]
  Distribution of radioactivity: 0.36 dose g-1
Rattus norvegicus [9]
  Distribution of radioactivity: 6.27 dose g-1
Rattus norvegicus [10]
  Distribution of radioactivity: 0.68 dose g-1
Rattus norvegicus [11]
  Distribution of radioactivity: 0.031 dose g-1
Rattus norvegicus [12]
  Distribution of radioactivity: 0.03 dose g-1
Rattus norvegicus [13]
  Distribution of radioactivity: 166 dose g-1
Rattus norvegicus [14]
  Distribution of radioactivity: 0.64 dose g-1
Rattus norvegicus [15]
  Distribution of radioactivity: 0.08 dose g-1
Rattus norvegicus [16]
  Distribution of radioactivity: 1.28 dose g-1
Rattus norvegicus [17]
  Distribution of radioactivity: 0.02 dose g-1
Rattus norvegicus [18]
  Distribution of radioactivity: 2.39 dose g-1
Rattus norvegicus [19]
  Distribution of radioactivity: 1.02 dose g-1
Rattus norvegicus [20]
  Distribution of radioactivity: 0.03 dose g-1
Rattus norvegicus [21]
  Distribution of radioactivity: 1.75 dose g-1
Rattus norvegicus [22]
  Distribution of radioactivity: < 0.002 dose g-1
Rattus norvegicus [23]
  Distribution of radioactivity: 0.61 dose g-1
Rattus norvegicus [24]
  Distribution of radioactivity: 41.9 dose g-1
Rattus norvegicus [25]
  Distribution of radioactivity: 0.02 dose g-1
Rattus norvegicus [26]
  Distribution of radioactivity: 0.014 dose g-1
Rattus norvegicus [27]
  Distribution of radioactivity: 3.71 dose g-1
Rattus norvegicus [28]
  Distribution of radioactivity: 0.06 dose g-1
Rattus norvegicus [29]
  Distribution of radioactivity: 0.08 dose g-1
Rattus norvegicus [30]
  Distribution of radioactivity: 12.1 dose g-1
Rattus norvegicus [31]
  Distribution of radioactivity: 0.11 dose g-1
